Experimental data: ChEMBL document CHEMBL1158182, “Antifungal activity of chalcones: a mechanistic study using various yeast strains” (Eur J Med Chem, 2008)

Columns and labels:
Type in all cases: functional
Saccharomyces cerevisiae [1] = assay: Antifungal activity against haploid Saccharomyces cerevisiae 1S by agar dilution method
Summary of the method: (§1)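 S. cerevisiae and K. lactis strains were tested by agar dilution on rich YPD agar at 30 °C. Compound stocks in 96% EtOH were added to the medium to give […]. Cells were suspended in water, serially diluted to 10^9–10^3 cells/ml, and plated with a metal replicator. MIC was read from growth.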

Saccharomyces cerevisiae [2] = assay: Antifungal activity against haploid Saccharomyces cerevisiae 1169 by agar dilution method; summary of the method: as §1
Saccharomyces cerevisiae [3] = assay: Antifungal activity against haploid Saccharomyces cerevisiae 2180 by agar dilution method; summary of the method: as §1
Saccharomyces cerevisiae [4] = assay: Antifungal activity against diploid Saccharomyces cerevisiae 1a by agar dilution method; summary of the method: as §1
Saccharomyces cerevisiae [5] = assay: Antifungal activity against diploid Saccharomyces cerevisiae 29a by agar dilution method; summary of the method: as §1
Saccharomyces cerevisiae [6] = assay: Antifungal activity against haploid Saccharomyces cerevisiae Sigma 1278b by agar dilution method; summary of the method: as §1
Saccharomyces cerevisiae [7] = assay: Antifungal activity against haploid Saccharomyces cerevisiae FY4 by agar dilution method; summary of the method: as §1
Saccharomyces cerevisiae [8] = assay: Antifungal activity against haploid Saccharomyces cerevisiae 10560-6B by agar dilution method; summary of the method: as §1
Saccharomyces cerevisiae [9] = assay: Antifungal activity against haploid Saccharomyces cerevisiae YSH1170 by agar dilution method; summary of the method: as §1
Saccharomyces cerevisiae [10] = assay: Antifungal activity against haploid Saccharomyces cerevisiae YSH1171 by agar dilution method; summary of the method: as §1
Ogataea angusta [11] = assay: Antifungal activity against Hansenula polymorpha WT1 with ade1 ura3 genotype by agar dilution method
Summary of the method: (§2)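 H. polymorpha strains were tested by agar dilution on rich YPD agar at 37 °C. Compound stocks in 96% EtOH were mixed into the medium to give […]. Cells were suspended in water, serially diluted to 10^9, 10^7, 10^5 and 10^3 cells/ml, and applied to the agar with a metal replicator. MIC was read from growth.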

Ogataea angusta [12] = assay: Antifungal activity against Hansenula polymorpha WT2 with ade1 met6 genotype by agar dilution method; summary of the method: as §2
Ogataea angusta [13] = assay: Antifungal activity against Hansenula polymorpha CD1 with ade1 leu2 cds1 genotype by agar dilution method; summary of the method: as §2
Ogataea angusta [14] = assay: Antifungal activity against Hansenula polymorpha CD2 with ade1 leu2 cds2 genotype by agar dilution method; summary of the method: as §2
Ogataea angusta [15] = assay: Antifungal activity against Hansenula polymorpha CD3 with ade1 leu2 cds3 genotype by agar dilution method; summary of the method: as §2
Ogataea angusta [16] = assay: Antifungal activity against Hansenula polymorpha 2a with arg1 leu2 ura3 cys1 genotype by agar dilution method; summary of the method: as §2
Ogataea angusta [17] = assay: Antifungal activity against Hansenula polymorpha 2b with arg1 ade1 leu2 genotype by agar dilution method; summary of the method: as §2
Ogataea angusta [18] = assay: Antifungal activity against Hansenula polymorpha D22 with arg1/arg1 ade1/ADE1 leu2/leu2 URA3/ura3 CYS1/cys1 genotype by agar dilution method; summary of the method: as §2
Ogataea angusta [19] = assay: Antifungal activity against Hansenula polymorpha M2 with met2 genotype by agar dilution method; summary of the method: as §2
Ogataea angusta [20] = assay: Antifungal activity against Hansenula polymorpha MC1 with met2 cys1 genotype by agar dilution method; summary of the method: as §2
Ogataea angusta [21] = assay: Antifungal activity against Hansenula polymorpha AS1 with arg1 gsh2delta genotype by agar dilution method; summary of the method: as §2
Ogataea angusta [22] = assay: Antifungal activity against Hansenula polymorpha M4 with met4 genotype by agar dilution method; summary of the method: as §2
Ogataea angusta [23] = assay: Antifungal activity against Hansenula polymorpha AU05 with ade3 ura3 genotype by agar dilution method; summary of the method: as §2
Ogataea angusta [24] = assay: Antifungal activity against Hansenula polymorpha R3 with rgh3 genotype by agar dilution method; summary of the method: as §2
Ogataea angusta [25] = assay: Antifungal activity against Hansenula polymorpha CRD2 with leu2 CDR2 genotype by agar dilution method; summary of the method: as §2
Kluyveromyces lactis [26] = assay: Antifungal activity against Kluyveromyces lactis 2-18B with MATalpha metA1 ura3 leu2 genotype by agar dilution method; summary of the method: as §1
Kluyveromyces lactis [27] = assay: Antifungal activity against Kluyveromyces lactis 1-6A with MATalpha uraA lys arg genotype by agar dilution method; summary of the method: as §1
Kluyveromyces lactis [28] = assay: Antifungal activity against Kluyveromyces lactis 2-19B with MATalpha ura lys arg genotype by agar dilution method; summary of the method: as §1

Measured: MIC

O=C(/C=C/c1ccc(O)cc1)c1ccccc1 [4-HYDROXYCHALCONE]
> 40 µg/mL: all assays above

Cc1ccc(/C=C/C(=O)c2ccc(Cl)cc2)cc1
> 40 µg/mL: all assays above

CC(=O)Nc1ccc(/C=C/C(=O)c2ccc(Cl)cc2)cc1
> 40 µg/mL: all assays above

COc1cccc(/C=C/C(=O)c2ccc(Cl)cc2)c1O
> 40 µg/mL: all assays above

N#Cc1ccc(/C=C/C(=O)c2ccc(Cl)cc2)cc1
> 40 µg/mL: all assays above

O=C(/C=C/c1ccc(O)c(O)c1)c1ccc(Cl)cc1
> 40 µg/mL: all assays above

COc1cc(/C=C/C(=O)c2ccc(Cl)cc2)ccc1O
> 40 µg/mL: all assays above

COc1cccc(/C=C/C(=O)c2ccc(Cl)cc2)c1
> 40 µg/mL: all assays above

COc1ccc(/C=C/C(=O)c2ccc(Cl)cc2)cc1
> 40 µg/mL: all assays above

COc1cc(/C=C/C(=O)c2ccc(Cl)cc2)cc(OC)c1O
> 40 µg/mL: all assays above

O=C(/C=C/c1ccccc1)c1ccc(Cl)cc1
> 40 µg/mL: all assays above
